Results as given in ChEMBL document CHEMBL1152543, “Novel semisynthetic derivatives of betulin and betulinic acid with cytotoxic activity” (Bioorg Med Chem, 2009).
pIC50: −log10 of the molar value. Active and inactive are the calls of the source. The rule behind the calls is not given here.

Legend:
Format in all cases: functional, cell-based
[1] = system: HeLa; assay: Cytotoxicity against human HeLa cells after 72 hrs by MTT assay
Outline: (§1)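 MTT dose–response: exponentially growing HeLa (1×10^3 cells/well) or HepG2 (8×10^3 cells/well, DMEM + 10% FBS, 1 mM pyruvate) seeded, left 24 h, then given a compound range in DMSO (final <0.1%) for 72 h. MTT 0.5 mg/ml for 1 h, formazan dissolved in DMSO, read at 550 nm. IC50 vs untreated by non-linear regression, mean ± SD of at least three experiments.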

[2] = system: HepG2; assay: Cytotoxicity against human HepG2 cells at 20 uM after 72 hrs by MTT assay
Outline: (§2)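 Single-concentration screen: compound at 20 μM applied to cells plated at 1×10^3–30×10^3 cells/well (density set by cell type), 72 h at 37 °C, 5% CO2. Viability read by MTT, triplicate wells, experiment repeated three times; result given as % proliferation versus control.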

[3] = system: Jurkat; assay: Cytotoxicity against human Jurkat cells at 20 uM after 72 hrs by XTT assay
Outline: (§3)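 XTT screen at a single concentration: cells seeded at 1×10^3–30×10^3 cells/well depending on cell type, exposed to 20 μM for 72 h at 37 °C, 5% CO2, then read by XTT. Triplicate wells, three independent repeats; output is % proliferation relative to control.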

[4] = system: HepG2; assay: Cytotoxicity against human HepG2 cells after 72 hrs by MTT assay; conditions: HepG2, 72 h; outline: as §1
[5] = system: HT-29; assay: Cytotoxicity against human HT-29 cells at 20 uM after 72 hrs by MTT assay; outline: as §2
[6] = system: HeLa; assay: Cytotoxicity against human HeLa cells at 20 uM after 72 hrs by MTT assay; outline: as §2
[7] = system: Jurkat; assay: Cytotoxicity against human Jurkat cells after 72 hrs by XTT assay
Outline: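 Jurkat cells (RPMI 1640, 10% FBS, 2 mM glutamine) in exponential growth plated at 5.5×10^3 cells/well and treated in triplicate with a concentration range or DMSO vehicle for 72 h. XTT labeling mix added, 4 h, absorbance at 450 nm. IC50 vs untreated by non-linear regression; mean ± SD of ≥3 experiments.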

[8] = system: SH-SY5Y; assay: Cytotoxicity against human SH-SY5Y cells at 20 uM after 72 hrs by XTT assay; outline: as §3
[9] = system: A-375; assay: Cytotoxicity against human A375 cells at 20 uM after 72 hrs by MTT assay; outline: as §2
[10] = system: MIA PaCa-2; assay: Cytotoxicity against human MIAPaCa2 cells at 20 uM after 72 hrs by MTT assay; outline: as §2
[11] = system: MCF7; assay: Cytotoxicity against human MCF7 cells at 20 uM after 72 hrs by MTT assay; outline: as §2

## C[C@@H](C=O)[C@@H]1CC[C@]2(COC(=O)n3ccnc3)CC[C@]3(C)[C@H](CC[C@@H]4[C@@]5(C)CC[C@H](O)C(C)(C)[C@@H]5CC[C@]43C)[C@@H]12
[1]
  pIC50: 4.95
[2]
  Activity: Active
[3]
  Activity: Active
[4]
  pIC50: 4.94
[5]
  Activity: Active
[6]
  Activity: Active
[7]
  pIC50: 4.86
[8]
  Activity: Active
[9]
  Activity: Active
[10]
  Activity: Active
[11]
  Activity: Active

## C=C(C)[C@@H]1CC[C@]2(C(=O)O)CC[C@]3(C)[C@H](CC[C@@H]4[C@@]5(C)CC[C@H](O)C(C)(C)[C@@H]5CC[C@]43C)[C@@H]12 [BETULINIC ACID]
[1]
  pIC50: 4.59
[2]
  Activity: Active
[3]
  Activity: Active
[4]
  pIC50: 4.44
[5]
  Activity: Active
[6]
  Activity: Active
[7]
  pIC50: 4.57
[8]
  Activity: Active
[9]
  Activity: Active
[10]
  Activity: Active
[11]
  Activity: Active

## C=C(C)[C@@H]1CC[C@]2(COC(=O)n3ccnc3)CC[C@]3(C)[C@H](CC[C@@H]4[C@@]5(C)CC[C@H](OC(C)=O)C(C)(C)[C@@H]5CC[C@]43C)[C@@H]12
[1]
  pIC50: < 4.52
[4]
  pIC50: < 4.52
[7]
  pIC50: < 4.52

## C=C(C)[C@@H]1CC[C@]2(C(=O)n3ccnc3)CC[C@]3(C)[C@H](CC[C@@H]4[C@@]5(C)C=CC(=O)C(C)(C)[C@@H]5CC[C@]43C)[C@@H]12
[1]
  pIC50: 5.52
[4]
  pIC50: 5.77
[7]
  pIC50: 5.64

## C=C(C)[C@@H]1CC[C@]2(C(=O)n3ccnc3)CC[C@]3(C)[C@H](CC[C@@H]4[C@@]5(C)C=C(O)C(=O)C(C)(C)[C@@H]5CC[C@]43C)[C@@H]12
[1]
  pIC50: 5.34
[2]
  Activity: Active
[3]
  Activity: Active
[4]
  pIC50: 5.19
[5]
  Activity: Active
[6]
  Activity: Active
[7]
  pIC50: 5.15
[8]
  Activity: Active
[9]
  Activity: Active
[10]
  Activity: Active
[11]
  Activity: Active

## C=C(C)[C@@H]1CC[C@]2(C(=O)n3ccnc3)CC[C@]3(C)[C@H](CC[C@@H]4[C@@]5(C)CCC(=O)C(C)(C)[C@@H]5CC[C@]43C)[C@@H]12
[1]
  pIC50: 5.70
[4]
  pIC50: 6.10
[7]
  pIC50: 5.85

## C=C(C)[C@@H]1CC[C@]2(COC(=O)n3ccnc3)CC[C@]3(C)[C@H](CC[C@@H]4[C@@]5(C)CC[C@H](O)C(C)(C)[C@@H]5CC[C@]43C)[C@@H]12
[1]
  pIC50: 5.12
[2]
  Activity: Active
[3]
  Activity: Active
[4]
  pIC50: 5.38
[5]
  Activity: Active
[6]
  Activity: Active
[7]
  pIC50: 4.79
[8]
  Activity: Active
[9]
  Activity: Active
[10]
  Activity: Active
[11]
  Activity: Active

## C=C(COC)[C@@H]1CC[C@]2(COC(=O)n3ccnc3)CC[C@]3(C)[C@H](CC[C@@H]4[C@@]5(C)CC[C@H](O)C(C)(C)[C@@H]5CC[C@]43C)[C@@H]12
[1]
  pIC50: 5.01
[2]
  Activity: Active
[3]
  Activity: Active
[4]
  pIC50: 5.08
[5]
  Activity: Active
[6]
  Activity: Active
[7]
  pIC50: 4.91
[8]
  Activity: Active
[9]
  Activity: Active
[10]
  Activity: Active
[11]
  Activity: Active

## C=C(COC)[C@@H]1CC[C@]2(COC(=O)n3ccnc3)CC[C@]3(C)[C@H](CC[C@@H]4[C@@]5(C)CC[C@H](OC(=O)n6ccnc6)C(C)(C)[C@@H]5CC[C@]43C)[C@@H]12
[1]
  pIC50: < 4.52
[4]
  pIC50: 4.71
[7]
  pIC50: 4.79

## C=C(C)[C@@H]1CC[C@]2(C(=O)OC)CC[C@]3(C)[C@H](CC[C@@H]4[C@@]5(C)CC[C@H](OC(=O)n6ccnc6)C(C)(C)[C@@H]5CC[C@]43C)[C@@H]12
[1]
  pIC50: 5.09
[4]
  pIC50: 5.37
[7]
  pIC50: 5.00

## C=C(C)[C@@H]1CC[C@]2(C(=O)O)CC[C@]3(C)[C@H](CC[C@@H]4[C@@]5(C)CC[C@H](OC(=O)n6ccnc6)C(C)(C)[C@@H]5CC[C@]43C)[C@@H]12
[1]
  pIC50: 5.29
[2]
  Activity: Active
[3]
  Activity: Active
[4]
  pIC50: 5.21
[5]
  Activity: Active
[6]
  Activity: Active
[7]
  pIC50: 5.28
[8]
  Activity: Active
[9]
  Activity: Active
[10]
  Activity: Active
[11]
  Activity: Active

## C=C(C)[C@@H]1CC[C@]2(COC(C)=O)CC[C@]3(C)[C@H](CC[C@@H]4[C@@]5(C)CC[C@H](OC(=O)n6ccnc6)C(C)(C)[C@@H]5CC[C@]43C)[C@@H]12
[1]
  pIC50: < 4.52
[4]
  pIC50: < 4.52
[7]
  pIC50: < 4.52

## C[C@@H](C=O)[C@@H]1CC[C@]2(COC(=O)n3ccnc3)CC[C@]3(C)[C@H](CC[C@@H]4[C@@]5(C)CC[C@H](OC(=O)n6ccnc6)C(C)(C)[C@@H]5CC[C@]43C)[C@@H]12
[1]
  pIC50: 4.72
[4]
  pIC50: 4.58
[7]
  pIC50: 4.69

## C=C(C)[C@@H]1CC[C@]2(C(=O)n3ccnc3)CC[C@]3(C)[C@H](CC[C@@H]4[C@@]5(C)C=C(OC(=O)n6ccnc6)C(=O)C(C)(C)[C@@H]5CC[C@]43C)[C@@H]12
[1]
  pIC50: 5.41
[4]
  pIC50: 5.40
[7]
  pIC50: 5.09

## C=C(C)[C@@H]1CC[C@]2(C(=O)n3ccnc3)CC[C@]3(C)[C@H](CC[C@@H]4[C@@]5(C)CC[C@H](OC(=O)n6ccnc6)C(C)(C)[C@@H]5CC[C@]43C)[C@@H]12
[1]
  pIC50: 5.09
[4]
  pIC50: 5.54
[7]
  pIC50: 5.22

## C=C(C)[C@@H]1CC[C@]2(COC(=O)n3ccnc3)CC[C@]3(C)[C@H](CC[C@@H]4[C@@]5(C)CC[C@H](OC(=O)n6ccnc6)C(C)(C)[C@@H]5CC[C@]43C)[C@@H]12
[1]
  pIC50: < 4.52
[4]
  pIC50: < 4.52
[7]
  pIC50: < 4.52

## C=C(C)[C@@H]1CC[C@]2(CO)CC[C@]3(C)[C@H](CC[C@@H]4[C@@]5(C)CC[C@H](OC(=O)n6ccnc6)C(C)(C)[C@@H]5CC[C@]43C)[C@@H]12
[1]
  pIC50: 5.52
[4]
  pIC50: 5.70
[7]
  pIC50: 4.95
